Assay results gathered from unrelated publications.
Protocols differ between the studies behind these lines.
Target: Mitogen-activated protein kinase kinase kinase kinase 1 (MAP4K1, Homo sapiens, UniProt Q92918)

| read-out | mode | technique | concentration | measurement | value | SMILES |
| --- | --- | --- | --- | --- | --- | --- |
| binding |  | competition with immobilised ligand | 0.5 µM | remaining binding | 100% | CCCCC(=O)Nc1ccc(-c2ccc3ncn(CCC)c(=O)c3c2)cn1 |
| enzyme activity | inhibitor |  | 1 µM | inhibition | 80% | CO[C@@H]1[C@H](N(C)C(=O)c2ccccc2)C[C@H]2O[C@]1(C)n1c3ccccc3c3c4c(c5c6ccccc6n2c5c31)C(=O)NC4 |
| binding |  |  | 1 µM | remaining binding | 109% | COc1ccc2oc(-c3ccc4nc(N)oc4c3)c/c(=N\c3ccccc3NC(=O)CCN)c2c1 |
| enzyme activity | inhibitor |  | 1 µM | inhibition | 10% | C=CC(=O)N1CCC[C@@H](n2nc(-c3ccc(Oc4ccccc4)cc3)c3c(N)ncnc32)C1 |
| binding |  | competition with immobilised ligand | 1 µM | remaining binding | 66% | C[C@H]1CC[C@H](n2c3cnccc3c3cnc(Nc4ccc5c(n4)CCN(C(=O)CO)C5)nc32)CC1 |
| enzyme activity | inhibitor |  | 0.2 µM | inhibition | 47.8% | C#Cc1cc(-c2cc(Nc3nc(N[C@@H](C)c4ccc(F)cn4)ncc3Cl)n[nH]2)ccc1C=O |
| binding |  | competition with immobilised ligand | 1 µM | remaining binding | 2.6% | CN1CCN(C(=O)c2ccc(NC(=O)Nc3ccc(N(C)c4ccnc(Nc5ccc(CS(C)(=O)=O)cc5)n4)cc3)cc2)CC1 |
| enzyme activity | inhibitor |  | 1 µM | activity vs control | 102% | CC(C)S(=O)(=O)c1ccc2nccc(Nc3ccc4sc(C5CCCC5)nc4c3)c2c1 |
